From PubChem
The list is not random: actives were taken first. Their share in the collection is about 2.9%.
DDE Tn6 FP inh = DD(E)-Tn6 binding inhibition, primary FP screen. AID 720509. 370,000 compounds, 0.21% hits. inhibition, % at 8.3 µM. P02675. Fibrin DD(E) TRITC-Tn6 fluorescence polarization displacement;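 active = inhibition above a per-campaign cutoff: mean of compounds within control limits plus 3 SD, cut at about 15% in these data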;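 also: 0% = median of all compound wells on the plate and 100% = blocking peptide control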
NRP1-CendR mod = NRP-1/CendR interaction modulation; O14786; FAM-RPARPAR peptide binding to NRP-1, fluorescence polarization; inhibition, % at 25 µM; 360,000 compounds, 0.85% hits; AID 602438;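 active = inhibition or corrected inhibition above about 18%, plus a signal ratio from 0.5 to 1.5, limit read from the data, passing the limit was not always enough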
CRFBP-R2 block = blocks CRF-induced signaling of the CRF-BP/CRF-R2 complex; inhibition, % at 11.8 µM; AID 588475; HEK293 CRF-R2/CRF-BP, CRF-induced calcium fluorescence; 350,000 compounds, 0.59% hits;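 active = inhibition of the ligand-induced calcium signal above about 50% at the single tested concentration, limit read from the data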
KLK7 zymogen act = proKLK7 (human) activation, primary screen; activation, % at 7 µM; 370,000 compounds, 0.9% hits; purified proKLK7, EDANS-DABCYL substrate fluorescence; 100% is mature enzyme control, 0% vehicle;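 active = activation above the mean of all tested compounds plus 3 SD, computed per campaign excluding outliers beyond control limits, cut at about 13% in these data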
Target sequence (P49862 whole entry, looked up): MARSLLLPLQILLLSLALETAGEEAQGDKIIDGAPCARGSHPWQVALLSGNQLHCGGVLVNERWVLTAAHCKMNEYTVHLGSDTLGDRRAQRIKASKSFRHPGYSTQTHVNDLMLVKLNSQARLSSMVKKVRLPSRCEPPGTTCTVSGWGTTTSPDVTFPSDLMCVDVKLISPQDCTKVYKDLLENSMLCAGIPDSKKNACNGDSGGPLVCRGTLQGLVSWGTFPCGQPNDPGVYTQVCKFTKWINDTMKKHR
CRFBP-R2 agonist = agonists of human CRF-binding protein/CRF-R2 receptor complex. HEK293 CRF-R2/CRF-BP, calcium dye fluorescence (FLIPR); percent of saturating CRF peptide response. activation, % at 13.2 µM. 350,000 compounds, 0.46% hits. AID 588473;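 active = activation of at least 50%, plus an integration ratio under a set limit after plate pattern correction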;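 also: plate controls were neutral control wells without compound for no effect and CRF at EC100 for full effect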
Tn7 DDE FP = disrupts Tn7 cyclic peptide binding to fibrin D-Dimer-E complex | P02675 | FP displacement of FITC-Tn7 peptide from fibrin DD(E); 0% = median of compound wells per plate | inhibition, % at 8.3 µM | 370,000 compounds, 0.13% hits | AID 720508;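 active = inhibition above the mean of compounds falling within the control limits plus 3 SD of them, cut at about 14% in these data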;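 also: 0% = plate median of compound wells and 100% = 10 µM Aha-Tn7 peptide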
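Test system: human clot-derived fibrin DD(E) complex / Quantity: 2 µM final DD(E) protein / Incubation: 10 min plus 3 h, room temperature / Measured by: fluorescence polarization / Benchmarks: high control of 10 µM Aha-Tn7 peptide / Replicates: singlicate testing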
Starred values were filed as active, the others as inactive; nt = no result shown; ! = not confirmed by another sample.

SMILES | DDE Tn6 FP inh | NRP1-CendR mod | CRFBP-R2 block | KLK7 zymogen act | CRFBP-R2 agonist | Tn7 DDE FP
O=C(OC12CCCN(C1)/C(=C/c1cccc(Cl)c1)C2)C1CCCC1 (stereo not drawn) | 1 | nt | nt | -1 | nt | 1
COc1cc(Cn2c3ccc(NC(=O)NCc4ccc(F)cc4)cc3c(=O)n2C)ccc1F | 7 | 0 | nt | 3 | nt | 5
O=C(OCCN1C(=O)c2cccc3c(N4CCOCC4)ccc(c23)C1=O)c1cccc(Cl)c1 | nt | nt | -169 | nt | 175* | nt
O=C1Nc2ccccc2C1Cc1ccccn1 (stereo not drawn) | 2 | 6 | 27 | 0 | 1 | -3
COc1cc(/C=C(\C#N)c2nc3ccccc3o2)ccc1O | -7 | 134 | -97 | 0 | 155* | -26
COc1ccc(N2CCc3c(C)nc4c(OC)cccc4c32)cc1 | 2 | -15 | -1 | -1 | 1 | -6
Cn1nc2c3cc(F)ccc3n(Cc3ccc(F)cc3)cc-2c1=O | -4 | 5 | -13 | 0 | -1 | 5
CCn1c(=NC(=O)CSCC(=O)Nc2nccs2)sc2ccccc21 | 3 | 32* | -7 | -1 | 0 | 4
CC(=O)Nc1ccc(Oc2cc(C#N)c(C#N)cc2N2CCOCC2)cc1 | 2 | 41* | -11 | -1 | -2 | -10
CCSc1nc2ccccc2n1CC(=O)N1CCCCC1 | 2 | 0 | 86* | 0 | 2 | 8
C[C@@H](NC(=O)c1[nH]cnc1C(=O)Nc1ccc(Cl)cc1)c1ccccc1 | -5 | 17 | 1 | -1 | 3 | 6
O=C(NCCc1ccccc1Cl)[C@@H]1CCCN1C(=O)[C@@H](NC(=O)N1CCOCC1)C1CCCCC1 | -2 | nt | nt | 0 | nt | -3
CCN(c1ccccc1)S(=O)(=O)c1ccc(NC(=O)c2ccco2)cc1 | -5 | -8 | 77* | 0 | -2 | -12
CNc1ccccc1/C(O)=C(\C#N)C(=O)NCc1cccc2ccccc12 | -1 | nt | nt | 0 | nt | -3
CN1Cc2c(N3CCOCC3)nc(SCc3ccccc3)c(C#N)c2CC1(C)C | 5 | 20 | -75 | 0 | 64* | 6
COC(=O)[C@H](CC(C)C)N1Cc2nnn(Cc3ccc(C)cc3)c2-c2cc(F)ccc2S1(=O)=O | -7 | nt | nt | 1 | nt | -11
Cc1ccc(-c2cc(C(=O)N3CCCC3)c3ccccc3n2)s1 | 0 | -6 | -16 | 2 | 0 | -2
CC(C)CC(=O)c1c(O)cc(O)c2c1OC1=C(C(=O)C(C)(C)C(=O)C1(C)C)C2CC(C)C (stereo not drawn) | 4 | nt | nt | 0 | nt | 1
Cc1nn(-c2ccccc2)c(NC(=O)c2cccs2)c(-c2ccccc2Cl)c1=O | 2 | -9 | 111* | 0 | 3 | 2
COC1=CC(=Cc2c(N)n3nc(CC(=O)N4CCCCC4)sc3nc2=O)C=C(OC)C1=O | -13 | -200 | -135 | -1 | 173* | -1
COc1cc(CNC(=O)c2cc(-c3cc(F)ccc3OCC3CCCO3)n[nH]2)cc(OC)c1 (stereo not drawn) | 0 | 11 | nt | 1 | nt | -6
Nc1nc2ncccn2c1-c1ccc(F)cc1 | -5 | -14 | nt | 9 | nt | -6
O=C(c1ccc(Cl)c(S(=O)(=O)N2CCCCC2)c1)N1CCCCC1 | -1 | 17 | 2 | 0 | 1 | 4
O=C(CN1CCN(Cc2ccccc2Cl)CC1)N/N=C\c1ccccc1F | 2 | nt | nt | 0 | nt | -1
COc1ccc(C(CC(=O)Nc2ccc(F)cc2)c2ccccc2)cc1 (stereo not drawn) | -3 | -3 | 52* | 0 | 5 | 4
SMILES | DDE Tn6 FP inh | NRP1-CendR mod | CRFBP-R2 block | KLK7 zymogen act | CRFBP-R2 agonist | Tn7 DDE FP
Cn1cccc1C(=O)N1CCN(S(=O)(=O)c2ccc(C(C)(C)C)cc2)CC1 | -8 | nt | nt | 0 | nt | 5
CCC(=O)NCCCCNC(=O)CC | 4 | 33* | 34 | 0 | -3 | -2
COc1ccc(OC)c(NC(=O)c2nc(S(=O)(=O)Cc3ccccc3)ncc2Cl)c1 | -2 | 11 | 62* | 0 | -1 | 3
COc1ccc(S(=O)(=O)N(C)CC(=O)NC2CCCCC2)cc1OC | 6 | -14 | 51* | 1 | 0 | 2
Cc1onc(-c2ccccc2)c1C(=O)N/N=C/c1cc(Br)c(Br)o1 | -4 | -6 | 103* | 1 | 2 | 7
Cc1cc(-c2n[nH]c(=S)n2N=Cc2ccc(-c3ccccc3)cc2)n[nH]1 | -1 | nt | nt | 0 | nt | -7
OCCC1CCCCN1CC(O)COCc1ccc(Cl)cc1 (stereo not drawn) | 9 | 21* | -4 | 0 | 1 | 1
Nc1nn2c(-c3ccccc3)cc(=O)[nH]c2c1N=Nc1ccc(O)cc1 | 0 | 16 | -105 | 0 | 97* | 3
CCCCOC1CC(c2ccc(OCc3ccc(OC)cc3)c(OC)c2)N(C)O1 (stereo not drawn) | 5 | -2 | 89* | 0 | -3 | -8
COc1ccccc1N(CC(=O)N1CCCCC1C)S(=O)(=O)c1ccc(Cl)cc1 (stereo not drawn) | 3 | -8 | -11 | 0 | 55* | 2
Cc1cc(=O)oc2cc(OCC(=O)NCc3ccccn3)ccc12 | 8 | -8 | -2 | 0 | 0 | 2
COc1ccc2c(c1)CO[C@H]([C@H](O)CO)[C@H]2/C=C/c1ccccc1 | -8 | nt | nt | 0 | nt | -8
Cc1ccc(O)c(CNCCNCc2cc(C)ccc2O)c1 | -4 | 25* | -4 | 0 | 1 | 2
CCCCCOc1ccc(/C=N/NC(=O)CSc2nnc(-c3ccc(OC)cc3)n2-c2ccc(C)cc2)cc1 | -6 | nt | nt | 0 | nt | 1
CC(C)C[C@H](NC(=O)c1nc[nH]c1C(=O)N[C@@H](CC(C)C)C(=O)OCc1ccccc1)C(=O)OCc1ccccc1 | 4 | -4 | 0 | 0 | 7 | 11
Cc1cccn2cc(-c3ccc(S(=O)(=O)N4CCOCC4)cc3)nc12 | -6 | -11 | -7 | 10 | 0 | 5
OCC[C@@H]1C[C@H](O)[C@@H](O)[C@@]2(CCCCO2)O1 | 1 | 27* | -8 | 0 | 0 | -6
Nc1cc2c3c(cccc3c1)C(=O)N(CCN1CCCC1)C2=O | -4 | 32* | -56 | 1 | 66* | 5
O=C(c1ccccc1Oc1ccccc1)N1CCC(Oc2cccnc2)CC1 | 3 | nt | nt | 0 | nt | 3
